The results in this text go back to publication PMC7024737 (British Journal of Pharmacology, 2020).

Data set [1] concerns human platelets (PRP). As to the kind of experiment: Shear stress-induced platelet aggregation. Type of data set: cell-based.
For data set [2], the system named is human platelets (PRP). As to the kind of experiment: Agonist-induced platelet aggregation in human PRP. It counts as cell-based. The settings on record: for IC50: Homo sapiens, Platelet. Put shortly: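 Human blood was anticoagulated with 3.2% citrate (1:9) and spun at 150 g for 15 min to give PRP, adjusted to 3 × 10^8 platelets/ml with PPP. PRP was incubated with test compound for 30 min at 37°C, then stimulated for 6 min with thrombin (0.6–0.8 U·ml−1), collagen (2–4 μg·ml−1), ADP (5–10 μM) or ristocetin (1.0–1.25 mg·ml−1). Aggregation was read by light transmission, with PPP as 100%.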

The next data set deals with washed human platelets. As to the kind of experiment: SIPA in washed human platelets. The settings on record: 30 min incubation, n = 6. It counts as cell-based. The procedure, abridged:
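Human washed platelets (3 × 10^8/ml in Tyrode's pH 7.4, 2 mM CaCl2) were preincubated with test compound for 30 min, and 10 μg·ml−1 vWF was added. They were then sheared in a cone-plate viscometer at 10,800 s−1 for 10 min at 37°C and fixed with 0.5% glutaraldehyde. Aggregation was scored from single-cell counts by light microscopy and […]. n = 6, mean ± SEM.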

The test system of data set [3] is platelets in human whole blood. As to the kind of experiment: Thrombus formation under flow conditions, collagen-coated flow chamber. Type of data set: cell-based. The settings on record: shear rate 1,500 s^−1, concentration-dependent, n = 5. Put shortly: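 Flow chambers were coated with 100 μg·ml−1 equine type I collagen for 60 min at room temperature, washed with PBS and blocked with 1% BSA for 60 min. Whole blood loaded with 5 μM calcein‑green AM was incubated with test compound for 30 min. It was perfused at 1,500 s−1 for 5 min, imaged by confocal microscopy, and reported as % coverage area, n = 5.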

For data set [4], the system named is washed platelets. As to the kind of experiment: Intracellular calcium level under high shear stress. It counts as cell-based, human. The following applies: washed platelets, 10,800 s^−1, concentration-dependent.
In data set [5] the test system is platelets. As to the kind of experiment: 5-HT release under high shear stress. It counts as cell-based, human. Put shortly: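 Platelets were treated with a range of test compound concentrations for 30 min and exposed to high shear stress. Supernatants were collected by centrifugation at 12,000 g for 5 min at 4°C, and 5‑HT was measured by ELISA. Samples were run in duplicate, n = 5 per group. Values are expressed relative to matched vehicle and normalised to unsheared samples.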

The test system of data set [6] is washed platelets. As to the kind of experiment: P-selectin expression under high shear stress. It counts as cell-based, human. Put shortly: (§1)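 Human washed platelets (acid–citrate–dextrose with 1 μM PGE1, washed in Tyrode's pH 7.4, 3 × 10^8/ml, 2 mM CaCl2) were incubated with a range of test compound concentrations, then sheared at 10,800 s−1 for 10 min in a cone-plate viscometer. Cells were labelled with anti-CD42b-PE plus anti-CD62P-FITC, PAC-1-FITC or Alexa Fluor 488-fibrinogen for 20 min in the dark and read by flow cytometry (10,000 events). Values are relative to vehicle and normalised to unsheared samples, mean ± SEM. n = 6 for P-selectin and PAC-1, n = 5 for fibrinogen.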

For another data set, the system named is GP IIb/IIIa. As to the kind of experiment: GP IIb/IIIa activation under high shear stress. It counts as cell-based, human. Put shortly:
as §1

For data set [7], the system named is washed platelets. As to the kind of experiment: Fibrinogen binding under high shear stress. It counts as cell-based, human. The procedure, abridged:
as §1

In data set [8] the test system is platelets. As to the kind of experiment: Platelet cytotoxicity, LDH leakage. The following applies: concentrations up to 1,000 μM. It counts as cell-based, human. The procedure, abridged: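 Platelets were incubated with test compound and centrifuged. Supernatant was added to Tris‑EDTA NADH buffer (56 mM Tris, 5.6 mM EDTA, 0.17 mM β‑NADH, pH 7.4) and preincubated for 10 min at 37°C, then 14‑mM pyruvate solution was added. LDH was read as the fall in A339, expressed as % of total activity in a 0.3% Triton X‑100 lysate. Samples were run in duplicate, with five repeats.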
Background: LDH leaks from cells whose membrane has failed.

For the next data set, the target named is vWF–GP Ib interaction (Homo sapiens, UniProt P04275). As to the kind of experiment: vWF binding to platelets under high shear stress. Type of data set: cell-based. Put shortly: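 Platelets were treated with test compound, exposed to shear stress, and diluted in Tyrode's buffer. They were stained with anti‑vWF‑FITC and anti‑CD42b‑PE for 20 min in the dark, and 10,000 events were analysed by flow cytometry. For GP IIb/IIIa blockade, platelets were preincubated with 2 mM Arg‑Gly‑Asp. Values are expressed relative to vehicle and normalised to unsheared samples, n = 5.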
Sequence of vWF–GP Ib interaction (P04275 764-2813 limits assumed): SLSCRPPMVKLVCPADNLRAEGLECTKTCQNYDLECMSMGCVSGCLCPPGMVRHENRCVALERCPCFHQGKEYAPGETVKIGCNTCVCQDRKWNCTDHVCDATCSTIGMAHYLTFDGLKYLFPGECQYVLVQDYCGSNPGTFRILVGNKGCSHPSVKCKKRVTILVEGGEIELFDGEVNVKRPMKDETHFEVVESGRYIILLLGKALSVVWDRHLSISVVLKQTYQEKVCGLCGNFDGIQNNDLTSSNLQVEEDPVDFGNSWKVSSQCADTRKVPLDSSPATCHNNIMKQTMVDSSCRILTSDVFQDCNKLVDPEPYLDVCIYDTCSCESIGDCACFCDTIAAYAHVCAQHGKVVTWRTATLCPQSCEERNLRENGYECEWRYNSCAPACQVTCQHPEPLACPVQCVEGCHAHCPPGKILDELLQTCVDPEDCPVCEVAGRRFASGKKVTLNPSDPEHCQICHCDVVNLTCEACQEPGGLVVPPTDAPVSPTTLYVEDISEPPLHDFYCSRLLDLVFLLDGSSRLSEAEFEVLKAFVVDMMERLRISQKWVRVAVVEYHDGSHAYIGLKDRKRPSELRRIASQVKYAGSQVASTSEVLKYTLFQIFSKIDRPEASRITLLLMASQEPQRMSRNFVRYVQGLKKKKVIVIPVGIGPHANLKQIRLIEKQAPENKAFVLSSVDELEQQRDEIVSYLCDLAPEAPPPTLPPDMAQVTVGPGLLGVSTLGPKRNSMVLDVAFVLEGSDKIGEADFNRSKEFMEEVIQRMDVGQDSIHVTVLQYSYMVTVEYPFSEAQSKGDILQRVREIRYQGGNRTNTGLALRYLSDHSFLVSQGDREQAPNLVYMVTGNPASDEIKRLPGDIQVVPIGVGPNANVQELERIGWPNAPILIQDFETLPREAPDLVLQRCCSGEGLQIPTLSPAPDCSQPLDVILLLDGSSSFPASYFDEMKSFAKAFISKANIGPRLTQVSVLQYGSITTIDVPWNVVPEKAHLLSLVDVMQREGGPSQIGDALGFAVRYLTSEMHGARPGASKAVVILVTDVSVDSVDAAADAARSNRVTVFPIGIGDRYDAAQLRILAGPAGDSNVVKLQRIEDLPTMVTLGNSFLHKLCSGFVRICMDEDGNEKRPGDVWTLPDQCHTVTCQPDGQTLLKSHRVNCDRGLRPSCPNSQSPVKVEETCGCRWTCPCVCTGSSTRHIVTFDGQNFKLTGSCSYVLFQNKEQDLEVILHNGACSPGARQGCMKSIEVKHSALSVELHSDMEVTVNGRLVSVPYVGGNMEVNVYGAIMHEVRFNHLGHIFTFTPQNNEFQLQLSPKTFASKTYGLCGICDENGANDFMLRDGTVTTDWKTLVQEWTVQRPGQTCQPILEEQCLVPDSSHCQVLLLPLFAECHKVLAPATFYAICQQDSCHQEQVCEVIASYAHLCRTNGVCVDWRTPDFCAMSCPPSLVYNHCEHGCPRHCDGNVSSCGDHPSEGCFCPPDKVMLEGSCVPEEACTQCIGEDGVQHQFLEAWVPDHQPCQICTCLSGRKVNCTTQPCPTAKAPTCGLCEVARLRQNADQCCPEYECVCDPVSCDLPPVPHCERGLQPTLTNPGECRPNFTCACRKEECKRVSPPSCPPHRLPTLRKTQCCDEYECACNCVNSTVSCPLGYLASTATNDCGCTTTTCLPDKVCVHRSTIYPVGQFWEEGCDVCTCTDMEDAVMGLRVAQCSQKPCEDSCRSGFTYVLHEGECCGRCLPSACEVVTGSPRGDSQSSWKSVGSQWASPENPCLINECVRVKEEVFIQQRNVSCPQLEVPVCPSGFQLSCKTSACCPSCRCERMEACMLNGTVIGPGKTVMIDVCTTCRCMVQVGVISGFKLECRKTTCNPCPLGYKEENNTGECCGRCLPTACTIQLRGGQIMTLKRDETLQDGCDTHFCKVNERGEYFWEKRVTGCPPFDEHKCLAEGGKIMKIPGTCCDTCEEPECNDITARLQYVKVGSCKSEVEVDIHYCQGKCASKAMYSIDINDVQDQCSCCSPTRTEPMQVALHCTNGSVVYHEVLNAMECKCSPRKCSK

Another data set deals with human purified vWF. As to the kind of experiment: Platelet adhesion to vWF-coated flow chamber under high shear stress. The following applies: flow chamber coated with 50 μg·ml^−1 vWF. Type of data set: cell-based.
Data set [9] in a line: Pharmacokinetic experiments in rats. Type of data set: in vivo. The following applies: Sprague-Dawley, rat, plasma; for Tmax: SD rats, p.o. 25 mg·kg^−1.
Data set [10] relates to rat platelets (PRP). As to the kind of experiment: SIPA in rat PRP in vitro. The settings on record: n = 8. It counts as cell-based.
Data set [11] concerns rat platelets (PRP). As to the kind of experiment: Ex vivo determination of SIPA inhibition after oral dosing. It counts as in vivo. The following applies: rats, 5, 10 and 25 mg·kg^−1 p.o., 1 hr. The procedure, abridged:
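Male SD rats (280–320 g) were gavaged with test compound in 5% DMSO/10% Tween 80 in water at 5 ml·kg−1. After 1 hr, aortic blood was drawn under urethane (1.25 g·kg−1 i.p.) into 3.8% citrate (1:9), and PRP was prepared. PRP was sheared at 10,800 s−1 in a cone‑plate viscometer, fixed with glutaraldehyde, and aggregation was scored by microscopic single‑cell count. n = 6 rats per group.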

The test system of data set [12] is carotid artery thrombosis in SD rats. As to the kind of experiment: FeCl3-induced arterial thrombosis model. It counts as in vivo, rat.
Another data set deals with SD rats. As to the kind of experiment: Transection tail bleeding time. Type of data set: in vivo, rat. The procedure, abridged: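 Male SD rats were dosed orally with test compound, either once or twice daily for 2 weeks; clopidogrel 8 mg·kg−1 was given on the same regimens. One hour after dosing, under urethane (1.25 g·kg−1 i.p.), tails were transected 3 mm from the tip and blotted every 30 s until bleeding stopped, with a 30 min cut‑off. n = 6 (single) or 5 (multiple) per group.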

Data set [13] is described as follows: Ex vivo prothrombin time and activated partial thromboplastin time. The following applies: rats, therapeutic dose range p.o., 1 hr.

Molecules are shown by their SMILES. “And” between values parts separate entries of the source, which are not always exact repeats. Equal values may be shown once. Read-outs that look alike come from different tables or passages of the source.

One may read the inhibition as the share of the control response that was lost under treatment. For orientation: IC50 means the concentration that inhibits the measured activity by half. In general, AUC(0-inf) refers to total exposure, with the tail of the curve extrapolated. A high value points to high exposure. Usually Vd stands for a proportionality between amount in the body and measured concentration, not a real space. The term clearance denotes a measure of how efficiently the substance is removed, as volume per time. By half-life is commonly meant the time needed for the level to fall by half in the phase considered. In general, bioavailability refers to dose-corrected exposure relative to a reference, in per cent. For orientation: Cmax means the peak of the concentration-time curve. Broadly, the Tmax is the time at which the peak concentration occurs. For the compound `CCc1occc(=O)c1OC(=O)c1ccc(O)c(OC)c1` [SP‐8008, benzoic acid, 4‐hydroxy‐3‐methoxy‐, 2‐ethyl‐4‐oxo‐4H‐pyran‐3‐yl ester], in the data set on human platelets (PRP) [1] (Homo sapiens, Platelet, read-out: In vitro SIPA inhibition (%)), the inhibition at 25 µM came to 84 ± 16%. The “Effect on SIPA in human PRP” value in the data set on human platelets (PRP) [1] (concentration-dependent, 30 min incubation, n = 8) is reported as “significantly inhibited”. For the same compound, in the data set on human platelets (PRP) [1] (ratio of IC50 values), the “Selectivity for SIPA over thrombin, collagen, ADP” value was “over 150 fold”. Moreover, in the data set on human platelets (PRP) [2] (read-out: IC50 (μM), platelet activator ADP), the IC50 was greater than 250 µM. Moreover, in the data set on human platelets (PRP) [2] (read-out: IC50 (μM), platelet activator collagen), the IC50 is greater than 250 µM. Further, in the data set on human platelets (PRP) [2] (read-out: IC50 (μM), platelet activator thrombin), the IC50 was greater than 250 µM. In addition, the Ristocetin-induced platelet aggregation result in the data set on human platelets (PRP) [2] (human PRP, ristocetin) is listed as “attenuated”. Moreover, the “Effect on SIPA in washed human platelets” value in the data set on washed human platelets is “suppressed”. Besides, in [3], the “Size and number of platelet aggregates in collagen-coated flow chamber” value is on record as “significantly reduced”. In addition, in the data set with washed platelets [4], the “Effect on shear stress-induced intracellular calcium elevation” value is reported as “decreased the elevation of intracellular calcium”. Further, the “Effect on shear stress-induced 5-HT release (dense granule secretion)” value in the data set with platelets [5] is recorded as “significant reduction”. In addition, in the data set on washed platelets [6], the “Effect on shear stress-induced P-selectin expression (α-granule secretion)” value is recorded as “significant reduction”. Also, the “Effect on shear stress-induced GP IIb/IIIa activation” value with GP IIb/IIIa was “significantly blocked”. Further, the “Effect on shear stress-induced fibrinogen binding” value in the data set on washed platelets [7] is given as “significantly blocked”. Also, in the data set on platelets [8], the “LDH leakage from platelets” value is listed as “did not increase LDH leakage”. In addition, on vWF–GP Ib interaction (GP IIb/IIIa blocked by Arg-Gly-Asp 2 mM), the “Binding of vWF to platelets under high shear with GP IIb/IIIa blocked” value is on record as “maintained”. Moreover, the “Binding of vWF to platelets under high shear” value on vWF–GP Ib interaction (GP IIb/IIIa free, concentration-dependent) was “markedly blocked”. Also, in the data set on human purified vWF, the “Adhesion of platelets to vWF-coated surfaces” value is listed as “significantly inhibited”. In addition, in data set [9] (iv, 10 mg/kg), the AUC(0-inf) amounted to 3.25 µg·h/mL, the Vd was determined as 5.3 ± 1.1 L/kg, the clearance is 3.1 L/h/kg and the half-life was 2.4 ± 0.5 h. Also, the bioavailability in data set [9] (oral, 25 mg·kg^−1) was found to be 55.3 ± 16.7%. In [9] (po, 25 mg/kg), this compound had an AUC(0-inf) of 4.49 µg·h/mL, a Cmax of 2.37 µg/mL and a half-life of 3.6 ± 1.4 h. For the same compound, in data set [9] (po, 25 mg/kg, tmax (hr)), the Tmax was 7.2 ± 6 min. Also, in data set [9] (po, 25 mg/kg, tmax), the Tmax is roughly 7 min. For the same compound, in data set [9] (po, 25 mg·kg^−1), the concentration at 3 min came out at 2.29 µg/mL; the concentration at 15 min was 1750 ng/mL and 6 µM; the concentration at 30 min was 1060 ng/mL and 3.7 µM; the concentration at 1 hr is 2.2 µM and 586 ng/mL. Besides, in [9] (po, 25 mg·kg^−1), the concentration at 4 hr was 1.3 µM and 366 ng/mL; the concentration at 8 hr was 700 nM and 198 ng/mL. Also, the “Effect on SIPA in rat platelets in vitro” value with rat platelets (PRP) [10] is listed as “significantly inhibited”. Besides, the “Ex vivo effect on SIPA after oral administration” value with rat platelets (PRP) [11] is “dose‐dependent inhibitory effects”. Besides, the “Potency against arterial thrombosis after intravenous administration” value in data set [12] (intravenous administration, data not shown) is given as “strong inhibitory potency”. For the same compound, the “Inhibition of arterial thrombosis compared with clopidogrel (8 mg·kg^−1)” value in data set [12] (rats, 25 mg·kg^−1 p.o., single treatment) is “close to that provided by clopidogrel”. In addition, in data set [12] (rats, 10 or 25 mg·kg^−1 p.o., FeCl3), the “Time to occlusion, single treatment” value is “significantly prolong”. Also, the “Antithrombotic effects, multiple treatments” value in data set [12] (rats, oral twice daily for 5 days (2 weeks elsewhere in the source)) is “further confirmed”. Further, in the data set with SD rats (single oral dose up to 100 mg·kg^−1), the “Tail bleeding time, single dose” value was “did not prolong bleeding time”. In data set [13], the “Blood clotting time (prothrombin time and activated partial thromboplastin time)” value is “did not prolong blood clotting time”.
For `COC(=O)[C@H](c1ccccc1Cl)N1CCc2sccc2C1` [clopidogrel, reference compound], the “Tail bleeding time (bleeding risk)” value in the data set with SD rats (8 mg·kg^−1) is given as “clearly increased”.
